Measurements taken from ChEMBL document CHEMBL1124984, “Benzophenone dicarboxylic acid antagonists of leukotriene B4. 2. Structure-activity relationships of the lipophilic side chain” (J Med Chem, 1990).

Key:
[1] = target: T1, Leukotriene B4 receptor 1 (Homo sapiens, UniProt Q15722); assay: Inhibition of specific binding of [3H]LTB4 to Leukotriene B4 receptor in human neutrophils
[2] = target: T2, Leukotriene B4 receptor (Homo sapiens) (UniProt Q9NPC1+Q15722); assay: Antagonistic activity against Leukotriene B4 receptor by using [3H]- LTB4 as a radioligand at a concentration of 10e-8 M; type: functional
In short: (§1)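 Neutrophil suspensions (≥90% neutrophils, ≥90% viable) at 2 × 10^7 cells/mL in Hanks' balanced salt solution with 0.1% ovalbumin. Cells were incubated 10 min at 4 °C with compound in DMSO and [3H]LTB4 added as a 2.65 nM solution. Cells were spun 2 min through dibutyl/dinonyl phthalate (7:2) and the pellet counted by scintillation. Nonspecific binding was measured with >2000-fold excess unlabeled ligand. Results are % inhibition of specific binding, mean of ≥3 replicates.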

[3] = target: T2, Leukotriene B4 receptor (Homo sapiens); assay: Antagonistic activity against Leukotriene B4 receptor by using [3H]- LTB4 as a radioligand at a concentration of 10e-6 M; type: functional; in short: as §1
[4] = target: T2, Leukotriene B4 receptor (Homo sapiens); assay: Antagonistic activity against Leukotriene B4 receptor by using [3H]- LTB4 as a radioligand at a concentration of 10e-5 M; type: functional; in short: as §1
[5] = target: T2, Leukotriene B4 receptor (Homo sapiens); assay: Antagonistic activity against Leukotriene B4 receptor by using [3H]- LTB4 as a radioligand at a concentration of 10e-7 M; type: functional; in short: as §1
[6] = target: T1, Leukotriene B4 receptor 1; assay: Inhibition of binding of B4 (LTB4) to its Leukotriene B4 receptor on intact human neutrophils at a concentration of 10e -7M.; in short: as §1
[7] = target: T1, Leukotriene B4 receptor 1; assay: Inhibition of binding of B4 (LTB4) to Leukotriene B4 receptor on intact human neutrophils at a concentration of 10e -8M.; in short: as §1

T1 sequence (Q15722 whole entry): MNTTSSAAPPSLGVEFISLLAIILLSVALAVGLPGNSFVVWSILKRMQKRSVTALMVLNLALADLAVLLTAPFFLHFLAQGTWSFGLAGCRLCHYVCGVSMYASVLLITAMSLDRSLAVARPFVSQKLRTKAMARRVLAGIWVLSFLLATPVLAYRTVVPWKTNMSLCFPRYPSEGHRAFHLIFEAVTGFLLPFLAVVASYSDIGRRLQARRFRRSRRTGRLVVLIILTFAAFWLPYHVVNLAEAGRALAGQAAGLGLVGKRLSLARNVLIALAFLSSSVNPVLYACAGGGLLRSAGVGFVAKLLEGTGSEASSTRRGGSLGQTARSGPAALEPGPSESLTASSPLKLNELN
T2 sequence (Q15722 whole entry, looked up): as the sequence (Q15722 whole entry) above
T2 sequence (Q9NPC1 whole entry, looked up): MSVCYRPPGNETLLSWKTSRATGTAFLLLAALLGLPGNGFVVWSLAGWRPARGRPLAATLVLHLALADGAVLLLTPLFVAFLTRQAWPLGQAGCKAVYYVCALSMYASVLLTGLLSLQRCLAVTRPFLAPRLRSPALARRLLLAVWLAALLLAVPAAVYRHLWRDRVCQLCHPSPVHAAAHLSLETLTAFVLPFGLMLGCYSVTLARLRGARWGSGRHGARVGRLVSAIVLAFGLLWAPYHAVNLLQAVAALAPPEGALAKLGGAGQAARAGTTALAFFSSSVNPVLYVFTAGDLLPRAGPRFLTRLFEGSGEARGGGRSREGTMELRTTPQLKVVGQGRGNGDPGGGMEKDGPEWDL

Row | SMILES | IC50 [1] [nM] | inhibition [2] [%] | inhibition [3] [%] | inhibition [4] [%] | inhibition [5] [%] | inhibition [6] [%] | inhibition [7] [%]
1 | COc1ccc(/C=C/CCCCOc2ccc(C(=O)c3cccc(C(=O)O)c3)cc2CCC(=O)O)cc1 | 13.2 | 40 | 95 | 100 | 88 |  | 
2 | CCCCCCCCCCOc1ccc(C(=O)c2cccc(C(=O)O)c2)cc1CCC(=O)O |  |  | 60 | 95 |  | 7 | 
3 | CC(=O)c1ccc(CCCCCCOc2ccc(C(=O)c3cccc(C(=O)O)c3)cc2CCC(=O)O)cc1 |  | 11 | 90 |  | 46 |  | 
4 | O=C(O)CCc1cc(C(=O)c2cccc(C(=O)O)c2)ccc1OCCCCCCc1ccc(F)cc1 |  | 6 | 77 | 100 | 22 |  | 
5 | COc1ccccc1CCCCCCOc1ccc(C(=O)c2cccc(C(=O)O)c2)cc1CCC(=O)O |  | 5 | 91 | 100 | 3 |  | 
6 | CCOc1ccc(C(=O)c2cccc(C(=O)O)c2)cc1CCC(=O)O |  |  | 0 | 0 |  | 0 | 0
7 | COc1cccc(CCCCCCOc2ccc(C(=O)c3cccc(C(=O)O)c3)cc2CCC(=O)O)c1 |  |  | 89 | 95 | 46 |  | 
8 | CSc1ccc(/C=C/CCCCOc2ccc(C(=O)c3cccc(C(=O)O)c3)cc2CCC(=O)O)cc1 |  |  | 79 | 100 | 18 |  | 
9 | C[S+]([O-])c1ccc(/C=C/CCCCOc2ccc(C(=O)c3cccc(C(=O)O)c3)cc2CCC(=O)O)cc1 (stereo not drawn) |  | 36 | 95 | 99 | 86 |  | 
10 | O=C(O)CCc1cc(C(=O)c2cccc(C(=O)O)c2)ccc1OCCCCSc1ccccc1 |  |  | 29 | 89 |  |  | 
11 | O=C(O)CCc1cc(C(=O)c2cccc(C(=O)O)c2)ccc1OCc1ccccc1 |  |  | 3 | 31 |  |  | 
12 | O=C(O)CCc1cc(C(=O)c2cccc(C(=O)O)c2)ccc1OCCCCc1cccs1 |  |  |  | 72 |  |  | 
13 | CCCCCCOc1ccc(C(=O)c2cccc(C(=O)O)c2)cc1CCC(=O)O |  |  | 10 | 56 |  | 0 | 0
14 | O=C(O)CCc1cc(C(=O)c2cccc(C(=O)O)c2)ccc1OCCCCCCc1ccc(O)cc1 |  | 6 | 90 | 100 | 43 |  | 
15 | CCCCCCCCCCCCCCOc1ccc(C(=O)c2cccc(C(=O)O)c2)cc1CCC(=O)O |  |  | 29 | 73 |  | 0 | 0
16 | COc1ccc(/C=C\CCCCOc2ccc(C(=O)c3cccc(C(=O)O)c3)cc2CCC(=O)O)cc1 |  | 0 | 76 | 90 | 31 |  | 
17 | O=C(O)CCc1cc(C(=O)c2cccc(C(=O)O)c2)ccc1OCCCc1ccccc1 |  |  | 19 | 60 |  |  | 
18 | O=C(O)CCc1cc(C(=O)c2cccc(C(=O)O)c2)ccc1OCCc1ccccc1 |  |  | 3 | 37 |  |  | 

Row | SMILES | IC50 [1] [nM] | inhibition [2] [%] | inhibition [3] [%] | inhibition [4] [%] | inhibition [5] [%] | inhibition [6] [%] | inhibition [7] [%]
19 | O=C(O)CCc1cc(C(=O)c2cccc(C(=O)O)c2)ccc1OCCCCc1ccccc1 |  |  | 21 | 78 |  |  | 
20 | COc1ccc(C(=O)c2cccc(C(=O)O)c2)cc1CCC(=O)O |  |  | 7 | 0 |  |  | 
21 | COc1ccc(C#CCCCCOc2ccc(C(=O)c3cccc(C(=O)O)c3)cc2CCC(=O)O)cc1 |  | 9 | 90 | 100 | 45 |  | 
22 | COc1ccccc1/C=C/CCCCOc1ccc(C(=O)c2cccc(C(=O)O)c2)cc1CCC(=O)O |  | 25 | 100 | 100 | 88 |  | 
23 | O=C(O)CCc1cc(C(=O)c2cccc(C(=O)O)c2)ccc1OCCCC[S+]([O-])c1ccccc1 (stereo not drawn) |  |  | 0 | 22 |  |  | 
24 | COc1ccc(CCCCCCOc2ccc(C(=O)c3cccc(C(=O)O)c3)cc2CCC(=O)O)cc1 |  | 18 | 96 | 100 | 68 |  | 
25 | O=C(O)CCc1cc(C(=O)c2cccc(C(=O)O)c2)ccc1OCCCCCCc1ccccc1 |  |  | 85 | 100 |  | 36 | 14
26 | O=C(O)CCc1cc(C(=O)c2cccc(C(=O)O)c2)ccc1OCCCCS(=O)(=O)c1ccccc1 |  |  | 4 | 18 |  |  | 
27 | COc1ccc(/C=C/CCCCOc2ccc(C(=O)c3cccc(C(=O)O)c3)cc2CCC(=O)O)c(OC)c1 |  | 20 | 96 | 100 | 66 |  | 
28 | CCCCCCCCOc1ccc(C(=O)c2cccc(C(=O)O)c2)cc1CCC(=O)O |  |  | 35 | 87 |  | 0 | 0
29 | COc1cccc(/C=C/CCCCOc2ccc(C(=O)c3cccc(C(=O)O)c3)cc2CCC(=O)O)c1 |  | 13 | 91 | 99 | 49 |  | 
30 | O=C(O)CCc1cc(C(=O)c2cccc(C(=O)O)c2)ccc1OCCCCCCc1ccc(Cl)cc1 |  | 15 | 93 | 100 | 42 |  | 
31 | Cc1ccc(/C=C/CCCCOc2ccc(C(=O)c3cccc(C(=O)O)c3)cc2CCC(=O)O)cc1 |  | 24 | 96 |  | 73 |  | 
32 | CS(=O)(=O)c1ccc(/C=C/CCCCOc2ccc(C(=O)c3cccc(C(=O)O)c3)cc2CCC(=O)O)cc1 |  | 31 | 89 | 98 | 60 |  | 
33 | O=C(O)CCc1cc(C(=O)c2cccc(C(=O)O)c2)ccc1OCCCCOc1ccccc1 |  |  | 16 | 67 |  |  | 
34 | O=C(O)CCc1cc(C(=O)c2cccc(C(=O)O)c2)ccc1OCCCCCCCCCCc1ccccc1 |  | 0 |  |  | 28 |  | 
35 | O=C(O)CCc1cc(C(=O)c2cccc(C(=O)O)c2)ccc1OCCCC/C=C/c1ccccc1 |  | 3 | 92 | 100 | 34 |  | 
